High-throughput results: PubChem, several laboratories
An excerpt weighted towards active compounds, which were near 1.9% of everything screened.
PP1 inh = counter-screen for PP5 inhibitors: inhibitors of human PP1-alpha; 320,000 tested, 0.9% active; inhibition, % at 6.7 µM; purified PP1alpha, OMFP fluorescence;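 active = inhibition above the mean inhibition of all tested compounds plus 3 SD, computed separately for each screening campaign, cut at about 15% in these data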
STEP block = inhibitors of human striatal-enriched phosphatase STEP; P54829; recombinant STEP, OMFP fluorogenic substrate, fluorescence; inhibition, % at 20 µM; 360,000 tested, 0.25% active;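 active = inhibition at 20 µM, scaled per plate between control wells, above about 37%, limit read from the data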
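medium = Bis-Tris buffer pH 6.0, 2.5 mM DTT, 0.005% Tween 20 | test system = STEP (striatal-enriched tyrosine phosphatase) enzyme, cell-free | measure = normalized % inhibition | compound dosing = 20 µM, 1% DMSO | also added = 25 µM OMFP | schedule = reaction 20 min, ambient temperature | measured by = fluorescence read at 480 nm ex / 540 nm em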
PP5 primary = PP5 (human) phosphatase inhibition; P53041; inhibition, % at 6.7 µM; 320,000 tested, 0.18% active; purified PP5c, OMFP substrate fluorescence;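 active = inhibition above the campaign's mean inhibition across all tested compounds plus 3 SD, cut at about 9.5% in these data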
Target sequence (P53041 whole entry, looked up): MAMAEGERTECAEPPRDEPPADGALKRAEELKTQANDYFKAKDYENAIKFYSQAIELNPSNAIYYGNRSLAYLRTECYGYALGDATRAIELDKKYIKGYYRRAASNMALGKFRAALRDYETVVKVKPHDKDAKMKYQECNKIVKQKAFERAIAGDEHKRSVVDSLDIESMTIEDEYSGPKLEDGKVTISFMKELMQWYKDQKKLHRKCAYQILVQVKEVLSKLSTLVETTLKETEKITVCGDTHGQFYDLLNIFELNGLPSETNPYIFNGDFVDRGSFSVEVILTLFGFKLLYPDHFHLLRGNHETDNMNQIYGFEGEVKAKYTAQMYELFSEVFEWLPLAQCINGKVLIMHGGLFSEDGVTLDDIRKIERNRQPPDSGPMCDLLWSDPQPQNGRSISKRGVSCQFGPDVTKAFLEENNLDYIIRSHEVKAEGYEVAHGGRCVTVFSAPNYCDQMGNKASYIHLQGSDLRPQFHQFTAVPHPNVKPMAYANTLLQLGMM
LMPTP block = LMPTP (human) inhibition; recombinant LMPTP-A, OMFP fluorogenic substrate, fluorescence intensity; inhibition, % at 20 µM; AID 651560; 360,000 tested, 0.22% active; P24666;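 active = compounds that cut the enzyme signal by at least half of the control window in the single-dose screen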
Target sequence (P24666 whole entry, looked up): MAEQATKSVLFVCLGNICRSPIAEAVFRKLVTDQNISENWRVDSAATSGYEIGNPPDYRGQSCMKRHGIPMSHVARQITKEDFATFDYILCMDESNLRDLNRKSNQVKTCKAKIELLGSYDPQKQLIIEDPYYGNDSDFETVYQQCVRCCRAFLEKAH
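Test system: LMPTP-A, protein tyrosine phosphatase of low molecular weight; Input: 0.625 nM enzyme; Incubation: 50 min dark incubation at room temperature; Signal: endpoint fluorescence intensity from OMFP dephosphorylation; Read-out basis: % inhibition versus control wells.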
Scp-1 inhibitor = inhibitors of human Scp-1 phosphatase | 340,000 tested, 0.88% active | inhibition, % at 20 µM | Recombinant Scp1, phosphopeptide, malachite green phosphate absorbance | AID 493091 | Q9GZU7;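 active = inhibition above about 50% at 20 µM, limit read from the data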
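Test system – truncated SCP-1 phosphatase (76-261aa) · Reagent – Phosphorylated 17-residue peptide substrate · Incubation – 45 min room-temperature reaction, 5 min colour, 30 min stabiliser · Detection – colorimetric phosphate reagent with accelerator and stabiliser, absorbance at 630 nm · Measure – % inhibition at 20 µM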
PP1 confirm = confirmation of human PP1 phosphatase inhibitors; shares compounds with PP1 inh; purified PP1alpha, OMFP substrate fluorescence; inhibition, % at 6.7 µM; 1,900 tested, 52% active; AID 2358;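 active = mean PP1 inhibition above a set limit taken from the earlier primary screen, cut at about 15% in these data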
PP5 inh counter = inhibits human PP5 phosphatase in PP1 counter-screen; shares compounds with PP1 inh; purified PP5c, OMFP fluorescence; inhibition, % at 6.7 µM; 1,900 tested, 4% active; AID 2360;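 active = mean PP5 inhibition over triplicate wells above about 9.5% taken from the earlier PP1 screen, limit read from the data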
Large screens that a line does not name were inactive (follow-up assays come after a bar, where shown).

Cc1ccccc1NC(=O)C1C2CCC(O2)C1C(=O)O (stereo not drawn)	PP1 inh 51, PP5 primary 63 | PP1 confirm 32 | PP5 inh counter 41
CCOC(=O)CCN(c1ccccc1)S(=O)(=O)c1ccc(-c2ccc(=O)[nH]n2)s1	none
O=c1ccc2cc3c([nH]c4ccc(Br)cc43)oc-2c1O	PP1 inh 58, LMPTP block 52 (no result: Scp-1 inhibitor) | PP1 confirm 37 | PP5 inh counter inactive
COc1cccc(CNC(=O)CCC(=O)N2CC(C)Oc3ccccc32)c1OC (stereo not drawn)	none
CC(C)CCNC(=O)c1cc(S(=O)(=O)N2CCCCC2)ccc1N1CCOCC1	none
O=C(Nc1nc2ccccc2s1)C1CC(=O)N(c2ccccc2)C1 (stereo not drawn)	none
O=c1cc(-c2ccccc2)[nH]n1-c1nc2ccccc2s1	PP1 inh 18 | PP1 confirm inactive | PP5 inh counter inactive
CN(Cc1ccco1)C(=O)CN1C(=O)NC2(CCCC2)C1=O	none (no result: PP1 inh, PP5 primary)
O=C(COc1ccc2c3c(c(=O)oc2c1)CCCC3)N1C[C@H]2C[C@@H](C1)c1cccc(=O)n1C2	PP1 inh 30 | PP1 confirm 30 | PP5 inh counter inactive
CCN(CC)CCNC(=O)c1cc(-c2ccco2)nc2ccccc12	none
Cc1ccc(C)c(OCCn2cc(/C=C(/C#N)C(=O)NCC3CCCO3)c3ccccc32)c1 (stereo not drawn)	PP1 inh 53 | PP1 confirm inactive | PP5 inh counter inactive
COc1ccc(C(=O)N/N=C/c2ccc3cccc(O)c3n2)cc1	PP1 inh 20 | PP1 confirm inactive | PP5 inh counter inactive
O=C(O)C1CCCCC1C(=O)Nc1ccc(OCc2ccccc2)cc1 (stereo not drawn)	none
NS(=O)(=O)c1ccc(N=Nc2ccc(O)c3ncccc23)cc1	PP1 inh 51 | PP1 confirm 37 | PP5 inh counter inactive
C=CCn1c(=O)c2ccccc2n2c(SCC(=O)NCc3cccs3)nnc12	none
CCOc1ccc(NCc2ccccc2OCc2cccc(F)c2)cc1	none
Cc1ccc(F)cc1NC(=O)C1C2CCC(O2)C1C(=O)O (stereo not drawn)	PP1 inh 55, PP5 primary 64 | PP1 confirm 20 | PP5 inh counter 26
O=C(c1cc(-c2ccncc2)nc2ccc(Cl)cc12)N1CCN(C(=O)C2CCCO2)CC1 (stereo not drawn)	none
O=C(O)C1C2CCC(O2)C1C(=O)Nc1ccc(Cl)cc1F (stereo not drawn)	PP1 inh 67, PP5 primary 69 | PP1 confirm 26 | PP5 inh counter 34
CC1CN(C(=O)Nc2cccc(Cl)c2)C2(CCCCCC2)O1 (stereo not drawn)	none
CC(C)C(NC(=O)OCc1ccccc1)C(=O)OCC(=O)NCc1ccco1 (stereo not drawn)	none
O=C1CN(C(=S)NC(=O)c2ccc(-c3ccccc3)cc2)CCN1	none
CC(=C\c1ccccc1)/C=C1/SC(=S)N(CCCC(=O)O)C1=O	none (no result: PP1 inh, PP5 primary)
CCCCc1ccc(-c2nc(NC(=O)C3C4CCC(O4)C3C(=O)O)sc2C)cc1 (stereo not drawn)	PP1 inh 75, PP5 primary 75 (no result: STEP block, LMPTP block, Scp-1 inhibitor) | PP1 confirm 35 | PP5 inh counter 40
Cc1c(C(Nc2ccccn2)c2ccc(Cl)cc2)c(=O)n(-c2ccccc2)n1C (stereo not drawn)	none
C=CCn1c(C)cc(C(=O)CSc2nnc(NC(C)C)s2)c1C	none
O=C(COC(=O)[C@H](Cc1ccccc1)N1C(=O)c2ccccc2C1=O)Nc1ccc2c(c1)OCO2	none
Cc1cccc(N=Nc2ccc(O)c3ncccc23)c1	PP1 inh 29 | PP1 confirm 29 | PP5 inh counter inactive
Brc1cnc2nc(SCc3nc4ccccc4[nH]3)[nH]c2c1	none
N#Cc1ccc(CSc2nnc(NC(=O)c3ccc4ncsc4c3)s2)cc1	PP1 inh 24 | PP1 confirm 49 | PP5 inh counter inactive
COc1cc2cnc(-c3ccccc3)c(-c3ccc([N+](=O)[O-])cc3)c2cc1OC	none
Cc1cc(C(=O)COC(=O)CC2Sc3ccccc3NC2=O)c(C)n1-c1ccccc1 (stereo not drawn)	PP1 inh 23 | PP1 confirm inactive | PP5 inh counter inactive
O=C(O)C1C2CCC(O2)C1C(=O)Nc1cccc(Cl)c1 (stereo not drawn)	PP1 inh 70, PP5 primary 69 | PP1 confirm 17 | PP5 inh counter 25
Cc1cc(-c2csc(N)n2)c(C)n1CCc1ccccc1	PP1 inh 21 | PP1 confirm 20 | PP5 inh counter inactive
COc1ccc(-c2cc3nc(C)c(CCC(=O)N4CCN(c5ccccn5)CC4)c(C)n3n2)c(OC)c1	none
CCOc1ncccc1C(=O)N1CCN(c2cccc(C)c2C)CC1	none (no result: PP1 inh, PP5 primary)
CC[n+]1c(/C=C/Nc2ccccc2)oc2ccc(OC)cc21	none
Cc1ccc(NC(=O)COC(=O)c2ccc3c(c2)NC(=O)C2CCCN32)cc1 (stereo not drawn)	PP1 inh 19 | PP1 confirm inactive | PP5 inh counter inactive
Cc1nn(Cc2ccc(Cl)cc2Cl)c(C)c1NC(=O)C1C2CCC(O2)C1C(=O)O (stereo not drawn)	PP1 inh 32, PP5 primary 46 | PP1 confirm inactive | PP5 inh counter 23
CCOC(=O)c1c(-c2ccc(-c3ccccc3)cc2)csc1NC(=O)C1C2CCC(O2)C1C(=O)O (stereo not drawn)	PP1 inh 22, PP5 primary 11 | PP1 confirm inactive | PP5 inh counter inactive
Cc1c(C)c2ccc(OCC(=O)N3CCC(C(=O)O)CC3)cc2oc1=O	none
Fc1cccc(/C=C2\CCCC3=C2NC(=S)NC3c2cccc(F)c2)c1 (stereo not drawn)	none
O=C(O)C1C2CCC(O2)C1C(=O)Nc1ccccc1Br (stereo not drawn)	PP1 inh 68, PP5 primary 68 | PP1 confirm 25 | PP5 inh counter 33
CN1CCN(NC(=S)Nc2ccccc2)CC1	none
O=C(O)C1C2CCC(O2)C1C(=O)NCc1ccc(Cl)cc1 (stereo not drawn)	PP1 inh 32, PP5 primary 48 | PP1 confirm 17 | PP5 inh counter 32
O=C(N/N=C/c1ccc2cccc(OCc3ccccc3)c2n1)c1ccc(Cl)cc1	PP1 inh 24 | PP1 confirm inactive | PP5 inh counter inactive
Cc1cnc(NC(=O)CSc2nnc3ncccn23)s1	PP1 inh 22 | PP1 confirm inactive | PP5 inh counter inactive
Cc1nn(C)cc1CNC(=O)C1C2CCC(O2)C1C(=O)O (stereo not drawn)	PP1 inh 62, PP5 primary 70 (no result: STEP block, LMPTP block, Scp-1 inhibitor) | PP1 confirm 37 | PP5 inh counter 41
Clc1ccc(C(Cn2ccnc2)OCc2c(Cl)cccc2Cl)c(Cl)c1 (stereo not drawn)	PP1 inh 26 | PP1 confirm 18 | PP5 inh counter inactive
